Results on 167 variants are retold here after the RNAGym collection of RNA variant scans (doi:10.1126/science.aae0568).

Variants at the floor of the assay were thinned out. Bounds are passed on as bounds.

Sequences and labels used below:
B1: tRNA (parent)
chain: GUUCCGUUGGCGUAAUGGUAACGCGUCUCCCUCCUAAGGAGAAGACUGCGGGUUCGAGUCCCGUACGGAACG

This series covers variants of B1. Nature of the series: yeast fitness relative to wild type (ratio to wild type); higher = fitter; tRNA-Arg(CCU), competitive growth, 37 C, YPD. A digest of the protocol: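 For this measurement, the tRNA-Arg(CCU) gene was varied by chemical synthesis at a 3% per-site mutation rate across 69 sites, and each variant was placed at the native genomic locus in Saccharomyces cerevisiae. The pooled strains went through a 24-hour competition in YPD at 37°C in six parallel replicates, with amplicons from start and end populations read by 100-nucleotide paired-end sequencing. Darwinian fitness relative to wild type followed from the change in each genotype's frequency. Genotypes needed ≥ 100 starting reads, and estimates < 0.5 were set to 0.5.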
As to C24G U35G A45C, the yeast fitness was at most 0.5. The figure for C5U C30U A45U is 0.701; for C22A U26A U54C C61A it is 0.612.

Consider A21U C34G G68A, for which the yeast fitness was at most 0.5. In the case of A37U G58C it was 0.789; in that of U2A C11U U19G C55U, 0.571; in that of C11U G44A C60G U64C, at most 0.5.

In the case of C49U A57C, the yeast fitness is 0.78. In the case of A40C G41A, the yeast fitness is 0.978.

With U2C U13A G39C C60G A70U, the yeast fitness was 0.537. C5U C30G C61U: the yeast fitness was at most 0.5.

As to C11G C24G C29U C62G C66A, the yeast fitness was at most 0.5. The figure for C11U A70C is 0.898; for C49G U54G A69U it is at most 0.5.

Regarding U26G A43G, the yeast fitness was 0.895. In the case of U3A C46A G63A A69C it was 0.731. Regarding C24U U35A A69U, the yeast fitness is 0.513. On to C4U A36G G44C, for which the yeast fitness amounted to 0.765. As for C33G C60U, the yeast fitness is at most 0.5.

As for A14G A15G A45U C62U, the yeast fitness is at most 0.5. In the case of A14U C30G C62G it was 0.573; in that of C31G A36G A69C, 0.622. In the case of C4U U7G C34G it was 0.554. Take G6A A70U: the yeast fitness was determined as 0.958. For A14G C33U, the yeast fitness is 0.616. The figure for A15U A36U G48C C66U is at most 0.5; for U32G A40U G52A A57U A65C it is at most 0.5. A14G U16G A36U G68C: the yeast fitness is at most 0.5. As to A43G G56C, the yeast fitness came out at 0.766. Take C30A C33A C62A: the yeast fitness was at most 0.5. For the variant G38C G67C, the yeast fitness was 0.748. In the case of U26A A43C A45U A65C, the yeast fitness is at most 0.5.

On to A14C C46G, for which the yeast fitness came to 0.953.

On to C11G C27U A43C A65G, for which the yeast fitness is at most 0.5. In the case of C11A C29A A57G A65C it was at most 0.5; in that of U7A A20U G52A, at most 0.5; in that of G50A G68C, 0.635. In the case of A14G A20U C22G A43G A69C it was at most 0.5. U2G C31G C33G A40U G52A C60G C62U: the yeast fitness was determined as 0.515. The figure for C4A G25C U26A C61A is at most 0.5; for A36U G51A it is 0.61; for C24U U28C G52C C60G it is 0.524. As for C4U G6C A14C C24G A45C A57C C61U, the yeast fitness was at most 0.5.

Regarding C34G C55A C66U, the yeast fitness is at most 0.5. Take C4A A42C C66G G68C: the yeast fitness was at most 0.5.

A14G A43U G50U G68C: the yeast fitness was at most 0.5. In the case of C5U A14U C30U G39C C60A it was at most 0.5; in that of C11A C27U C60G, 0.532; in that of C30U C33G C46G, at most 0.5. In the case of U7A C61G it was 0.563; in that of G9A C27U A45C, 0.904.

For the variant C11G C31G U47C C55G, the yeast fitness is at most 0.5. In the case of U13A U26G C29U it was at most 0.5. The figure for U16A G18A C31U A69C is at most 0.5. The figure for A15G G23C A45G G52A G63A is at most 0.5; for G12A G17A G18A A36G A42U C46U C55U it is 0.581; for A43G G58A C61G it is at most 0.5.

Turning to U8A G39C A65G, the yeast fitness was at most 0.5.

For the variant G50A G67C, the yeast fitness came out at 0.743. The figure for G38C C66G G67U is at most 0.5. The figure for A14C G68A is 0.712. In the case of U7C C46G it was 0.943; in that of C31U C49U C60A G63C, at most 0.5. In the case of C4G U7C U13G, the yeast fitness came to 0.537. In the case of C24G G39C it was 0.608; in that of U2C G6A, 0.998; in that of G50A C62U G63A, at most 0.5. As to C5U G10A C27G, the yeast fitness was at most 0.5.

Take A20C G67A: the yeast fitness amounted to 0.873. The figure for U7A G25A A65U is 0.765. The figure for G17A U26G G51A is at most 0.5; for C24G A36C C55G it is 0.587; for C5G G41A it is 0.698. C5G C33G G67A: the yeast fitness was at most 0.5.

Consider A37C A43U, for which the yeast fitness worked out at 0.992. Regarding A14C A20U A69C, the yeast fitness is at most 0.5.

C11A C31U A70U: the yeast fitness was 0.629. In the case of C27A A65C it was 0.878. In the case of A21U A40U A69C it was 0.574; in that of C55A A57C, 0.597. Consider G6A C33U C49A G58C A69U, for which the yeast fitness was at most 0.5.

Turning to G6C G17A C30U A42C A43G, the yeast fitness was at most 0.5. In the case of U2A A42G it was 0.74.

Take A42C G58C: the yeast fitness came to 0.975. The figure for G10C G50A C61G is 0.554; for G6A U35C G44A G48C C55G A69U it is at most 0.5; for U3C G23A C30U C33A G41C A42U it is at most 0.5.

Take C4G C29G C49U: the yeast fitness is 0.588. Take C11U C24G G50U G63C G67A: the yeast fitness was at most 0.5. In the case of C4U A14G C30A it was 0.812. Turning to C5U A14C C31A A40U C60A, the yeast fitness is at most 0.5.

C11G U28G A37G: the yeast fitness is at most 0.5. With A36U A40U A57G, the yeast fitness is at most 0.5. As for A36U A37U A45U A65G, the yeast fitness is at most 0.5.

G9A U19A A43G A69C: the yeast fitness was found to be 0.541. In the case of C11A C29U C33U it was at most 0.5. In the case of U26A C62U it was 0.934. In the case of U32G U35A A65U it was at most 0.5; in that of C24G C34U A36C C46A U54A A57G, 0.566. As to A15C C24A U32A C55U, the yeast fitness is at most 0.5. On to A21U C22G C55A, for which the yeast fitness was at most 0.5.

With G41A C46U C49A, the yeast fitness was at most 0.5. On to U2C U26G A65G, for which the yeast fitness was found to be 0.712.

As to U47A C61U, the yeast fitness came out at 0.948. C5A G67A A69U: the yeast fitness worked out at 0.523. Turning to U16C U54C, the yeast fitness is 0.723. In the case of U54A C62U A65G G68A it was at most 0.5; in that of U7C G67A A70U, at most 0.5; in that of C62A A69U, 0.652. The figure for U2A C4U U28A C30U A57G is 0.688; for C30G G52C C62U it is at most 0.5; for G12A A14G C27G C34G A37U U64A it is at most 0.5. Take U2C G58A C62G: the yeast fitness is 0.597. Take U2C U32G C34U A57G: the yeast fitness was at most 0.5. On to A21C A57C C62A, for which the yeast fitness is at most 0.5. For the variant G12A G18C, the yeast fitness worked out at 0.591. As to G17C U28G C30U C61A A69U, the yeast fitness was at most 0.5. The figure for C5U C22U C31G C33G C34U G68A is at most 0.5; for C30A A40U it is 0.819; for A15U C22A it is 0.738. In the case of U7G A21C G39C C49A G51A it was at most 0.5; in that of U13A U28C C55A, 0.595; in that of C34A A42U A65C, at most 0.5. With G12A U28G A36G, the yeast fitness was at most 0.5.

As for A36U C61U A65U, the yeast fitness was at most 0.5. In the case of G25C U32C C46U G50A, the yeast fitness was 0.667.

In the case of U3C G18A U32G A43C G51A, the yeast fitness was 0.626. For C4U A15U U64C A65G, the yeast fitness was at most 0.5. The figure for A21C U32C C46G C49G is 0.529; for G25A C31A C62U it is 0.586. As to G38C G41C U54C A65G, the yeast fitness was at most 0.5. The figure for A15C C61A is 0.761.

In the case of U2C A37G, the yeast fitness amounted to 0.67.

With A14U U47A, the yeast fitness came out at 0.575.

Take C4U C5A A36U G39C A65C: the yeast fitness was at most 0.5. C24U A57C C60U G67C: the yeast fitness was at most 0.5. The figure for C11U A37C C49U is at most 0.5; for G6C C22A U28A G51U U53G it is at most 0.5; for A15G C30G A37C A65U C66G it is at most 0.5. For G12A C24U G58A U59A A65U, the yeast fitness was at most 0.5.

As for A14G U32C, the yeast fitness is 0.931. The figure for U7A A14C A20G is at most 0.5; for G6C G18A G23A C30U C33U A65G it is 0.536. For A15U A40U G52A A65C, the yeast fitness is at most 0.5.

Take U35A C46A C49G: the yeast fitness is at most 0.5. The figure for A36G C46G G63A is 0.652; for C27G U32G it is at most 0.5. Turning to C4U G6C A14U C24G C66U, the yeast fitness was at most 0.5. The figure for U13A C60U A69U is 0.62; for C27U G51C C55A C66U it is 0.53. The figure for A43G A65U is 0.899; for C5G A20C C27A G39A C61G it is at most 0.5; for C5G A14C it is 0.625. Consider A21U C24A A43C G48A A69C, for which the yeast fitness was at most 0.5. For the variant C24G C31G C33U C46G U54G G67U, the yeast fitness is 0.645. Consider A40U G44A C61A, for which the yeast fitness was determined as 0.511. The figure for U13A G23A G67C is 0.535. For C34U G39A C62U, the yeast fitness was determined as 0.607.

G50U C61A: the yeast fitness is at most 0.5. The figure for G18A A20U A36U A65U is at most 0.5; for A20C U32A U64A A65U it is 0.558; for C55U A65C it is 0.754. C11U C27G C29G C49U G63C: the yeast fitness was at most 0.5. As for C11U G56C C62U, the yeast fitness worked out at 0.575. In the case of G6C C46U C60A, the yeast fitness is 0.644. Turning to C31U A57U, the yeast fitness was 0.619.

On to U8C G9A G41C A69U, for which the yeast fitness was at most 0.5.
